ChEMBL document CHEMBL2040727, “Substituted thiazoles VI. Synthesis and antitumor activity of new 2-acetamido- and 2 or 3-propanamido-thiazole analogs” (2012)

tested on: SK-OV-3; assay: Growth inhibition of human SKOV3 cells at 10 uM after 48 hrs by coulter counter analysis; format: functional; settings: SK-OV-3, 48 h, read-out: GI
How it was run: (§1)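 Single-dose NCI 60-line panel screen of test compounds. Cells grown in RPMI 1640 with 10% FBS. Compounds dissolved in DMSO, then diluted in phosphate buffer saline (final DMSO below 1%). Wells run in duplicate at 6 × 10⁴ cells/ml. Controls held PBS and DMSO at matching dilutions. Incubation 48 h at 37 °C under humidified 5% CO2. Cells diluted tenfold in saline and counted by Coulter counter. Percent growth inhibition taken from mean-graph of treated-cell growth.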

| Structure (SMILES) | inhibition of growth at 10 µM [%] |
| --- | --- |
| CC(C(=O)Nc1nccs1)N1CCN(c2ccccc2)CC1 (stereo not drawn) | < 10 |
| Cc1csc(NC(=O)C(C)N2CCN(c3ccccc3)CC2)n1 (stereo not drawn) | < 10 |

tested on: PC-3; assay: Growth inhibition of human PC3 cells at 10 uM after 48 hrs by coulter counter analysis; format: functional; settings: PC-3, 48 h, read-out: GI; how it was run: as §1

| Structure (SMILES) | inhibition of growth at 10 µM [%] |
| --- | --- |
| CC(C(=O)Nc1nccs1)N1CCN(c2ccccc2)CC1 (stereo not drawn) | < 10 |
| Cc1csc(NC(=O)C(C)N2CCN(c3ccccc3)CC2)n1 (stereo not drawn) | < 10 |

tested on: A549; assay: Growth inhibition of human A549/ATCC cells at 10 uM after 48 hrs by coulter counter analysis; format: functional; settings: A549, 48 h, read-out: GI; how it was run: as §1

| Structure (SMILES) | inhibition of growth at 10 µM [%] |
| --- | --- |
| CC(C(=O)Nc1nccs1)N1CCN(c2ccccc2)CC1 (stereo not drawn) | < 10 |
| Cc1csc(NC(=O)C(C)N2CCN(c3ccccc3)CC2)n1 (stereo not drawn) | < 10 |

tested on: NCI-H23; assay: Growth inhibition of human NCI-H23 cells at 10 uM after 48 hrs by coulter counter analysis; format: functional; settings: NCI-H23, 48 h, read-out: GI; how it was run: as §1

| Structure (SMILES) | inhibition of growth at 10 µM [%] |
| --- | --- |
| CC(C(=O)Nc1nccs1)N1CCN(c2ccccc2)CC1 (stereo not drawn) | < 10 |
| Cc1csc(NC(=O)C(C)N2CCN(c3ccccc3)CC2)n1 (stereo not drawn) | < 10 |

tested on: HCT-116; assay: Growth inhibition of human HCT116 cells at 10 uM after 48 hrs by coulter counter analysis; format: functional; settings: HCT-116, 48 h, read-out: GI; how it was run: as §1

| Structure (SMILES) | inhibition of growth at 10 µM [%] |
| --- | --- |
| CC(C(=O)Nc1nccs1)N1CCN(c2ccccc2)CC1 (stereo not drawn) | < 10 |
| Cc1csc(NC(=O)C(C)N2CCN(c3ccccc3)CC2)n1 (stereo not drawn) | < 10 |

tested on: DU-145; assay: Growth inhibition of human DU145 cells at 10 uM after 48 hrs by coulter counter analysis; format: functional; settings: DU-145, 48 h, read-out: GI; how it was run: as §1

| Structure (SMILES) | inhibition of growth at 10 µM [%] |
| --- | --- |
| CC(C(=O)Nc1nccs1)N1CCN(c2ccccc2)CC1 (stereo not drawn) | < 10 |
| Cc1csc(NC(=O)C(C)N2CCN(c3ccccc3)CC2)n1 (stereo not drawn) | < 10 |

tested on: U-251; assay: Growth inhibition of human U251 cells at 10 uM after 48 hrs by coulter counter analysis; format: functional; settings: U-251, 48 h, read-out: GI
How it was run: (§2)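 Single-dose screen in the NCI 60 cell line panel. Cells grown in RPMI 1640 with 10% FBS. Compounds dissolved in DMSO and diluted in phosphate buffered saline, final DMSO under 1%. Duplicate wells seeded from culture at 6 × 10⁴ cells/ml. Incubated 48 h at 37 °C, humidified, 5% CO2. Cells diluted tenfold in saline and Coulter-counted. Percent growth inhibition computed against PBS/DMSO controls.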

| Structure (SMILES) | inhibition of growth at 10 µM [%] |
| --- | --- |
| CC(C(=O)Nc1nccs1)N1CCN(c2ccccc2)CC1 (stereo not drawn) | < 10 |
| Cc1csc(NC(=O)C(C)N2CCN(c3ccccc3)CC2)n1 (stereo not drawn) | < 10 |

tested on: HL-60(TB); assay: Growth inhibition of human HL-60(TB) cells at 10 uM after 48 hrs by coulter counter analysis; format: functional; settings: HL-60, 48 h, read-out: GI
How it was run: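 Cells grown in RPMI 1640 with 10% FBS. Compound was dissolved in DMSO and diluted in PBS (under 1% DMSO final), then added in duplicate wells to culture at 6 × 10⁴ cells/ml. PBS/DMSO vehicle controls were included. Incubated at 37 °C, humidified 5% CO₂, for 48 h. Cells were diluted 10-fold in saline and Coulter-counted. Single-dose NCI-60 screen, read as percent growth inhibition.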

| Structure (SMILES) | inhibition of growth at 10 µM [%] |
| --- | --- |
| CC(C(=O)Nc1nccs1)N1CCN(c2ccccc2)CC1 (stereo not drawn) | < 10 |
| Cc1csc(NC(=O)C(C)N2CCN(c3ccccc3)CC2)n1 (stereo not drawn) | < 10 |

tested on: HOP-62; assay: Growth inhibition of human HOP62 cells at 10 uM after 48 hrs by coulter counter analysis; format: functional; settings: HOP-62, 48 h, read-out: GI; how it was run: as §1

| Structure (SMILES) | inhibition of growth at 10 µM [%] |
| --- | --- |
| CC(C(=O)Nc1nccs1)N1CCN(c2ccccc2)CC1 (stereo not drawn) | < 10 |
| Cc1csc(NC(=O)C(C)N2CCN(c3ccccc3)CC2)n1 (stereo not drawn) | < 10 |

tested on: SNB-75; assay: Growth inhibition of human SNB75 cells at 10 uM after 48 hrs by coulter counter analysis; format: functional; settings: SNB-75, 48 h, read-out: GI; how it was run: as §2

| Structure (SMILES) | inhibition of growth at 10 µM [%] |
| --- | --- |
| CC(C(=O)Nc1nccs1)N1CCN(c2ccccc2)CC1 (stereo not drawn) | < 10 |
| Cc1csc(NC(=O)C(C)N2CCN(c3ccccc3)CC2)n1 (stereo not drawn) | 24 |

tested on: UACC-257; assay: Growth inhibition of human UACC257 cells at 10 uM after 48 hrs by coulter counter analysis; format: functional; settings: UACC-257, 48 h, read-out: GI; how it was run: as §2

| Structure (SMILES) | inhibition of growth at 10 µM [%] |
| --- | --- |
| CC(C(=O)Nc1nccs1)N1CCN(c2ccccc2)CC1 (stereo not drawn) | < 10 |
| Cc1csc(NC(=O)C(C)N2CCN(c3ccccc3)CC2)n1 (stereo not drawn) | < 10 |

tested on: EKVX; assay: Growth inhibition of human EKVX cells at 10 uM after 48 hrs by coulter counter analysis; format: functional; settings: read-out: GI; how it was run: as §1

| Structure (SMILES) | inhibition of growth at 10 µM [%] |
| --- | --- |
| CC(C(=O)Nc1nccs1)N1CCN(c2ccccc2)CC1 (stereo not drawn) | < 10 |
| Cc1csc(NC(=O)C(C)N2CCN(c3ccccc3)CC2)n1 (stereo not drawn) | < 10 |

tested on: MOLT-4; assay: Growth inhibition of human MOLT4 cells at 10 uM after 48 hrs by coulter counter analysis; format: functional; settings: MOLT-4, 48 h, read-out: GI; how it was run: as §1

| Structure (SMILES) | inhibition of growth at 10 µM [%] |
| --- | --- |
| CC(C(=O)Nc1nccs1)N1CCN(c2ccccc2)CC1 (stereo not drawn) | < 10 |
| Cc1csc(NC(=O)C(C)N2CCN(c3ccccc3)CC2)n1 (stereo not drawn) | < 10 |

tested on: HT-29; assay: Growth inhibition of human HT-29 cells at 10 uM after 48 hrs by coulter counter analysis; format: functional; settings: HT-29, 48 h, read-out: GI; how it was run: as §1

| Structure (SMILES) | inhibition of growth at 10 µM [%] |
| --- | --- |
| CC(C(=O)Nc1nccs1)N1CCN(c2ccccc2)CC1 (stereo not drawn) | < 10 |
| Cc1csc(NC(=O)C(C)N2CCN(c3ccccc3)CC2)n1 (stereo not drawn) | < 10 |

tested on: NCI-H460; assay: Growth inhibition of human NCI-H460 cells at 10 uM after 48 hrs by coulter counter analysis; format: functional; settings: NCI-H460, 48 h, read-out: GI; how it was run: as §1

| Structure (SMILES) | inhibition of growth at 10 µM [%] |
| --- | --- |
| CC(C(=O)Nc1nccs1)N1CCN(c2ccccc2)CC1 (stereo not drawn) | < 10 |
| Cc1csc(NC(=O)C(C)N2CCN(c3ccccc3)CC2)n1 (stereo not drawn) | < 10 |

tested on: SNB-19; assay: Growth inhibition of human SNB19 cells at 10 uM after 48 hrs by coulter counter analysis; format: functional; settings: SNB-19, 48 h, read-out: GI; how it was run: as §1

| Structure (SMILES) | inhibition of growth at 10 µM [%] |
| --- | --- |
| CC(C(=O)Nc1nccs1)N1CCN(c2ccccc2)CC1 (stereo not drawn) | < 10 |
| Cc1csc(NC(=O)C(C)N2CCN(c3ccccc3)CC2)n1 (stereo not drawn) | < 10 |

tested on: CCRF-CEM; assay: Growth inhibition of human CCRF-CEM cells at 10 uM after 48 hrs by coulter counter analysis; format: functional; settings: read-out: GI; how it was run: as §1

| Structure (SMILES) | inhibition of growth at 10 µM [%] |
| --- | --- |
| CC(C(=O)Nc1nccs1)N1CCN(c2ccccc2)CC1 (stereo not drawn) | < 10 |
| Cc1csc(NC(=O)C(C)N2CCN(c3ccccc3)CC2)n1 (stereo not drawn) | < 10 |

tested on: 786-0; assay: Growth inhibition of human 786-0 cells at 10 uM after 48 hrs by coulter counter analysis; format: functional; settings: 786-0, 48 h, read-out: GI; how it was run: as §1

| Structure (SMILES) | inhibition of growth at 10 µM [%] |
| --- | --- |
| CC(C(=O)Nc1nccs1)N1CCN(c2ccccc2)CC1 (stereo not drawn) | < 10 |
| Cc1csc(NC(=O)C(C)N2CCN(c3ccccc3)CC2)n1 (stereo not drawn) | < 10 |

tested on: SK-MEL-28; assay: Growth inhibition of human SK-MEL-28 cells at 10 uM after 48 hrs by coulter counter analysis; format: functional; settings: SK-MEL-28, 48 h, read-out: GI; how it was run: as §1

| Structure (SMILES) | inhibition of growth at 10 µM [%] |
| --- | --- |
| CC(C(=O)Nc1nccs1)N1CCN(c2ccccc2)CC1 (stereo not drawn) | < 10 |
| Cc1csc(NC(=O)C(C)N2CCN(c3ccccc3)CC2)n1 (stereo not drawn) | < 10 |

tested on: K562; assay: Growth inhibition of human K562 cells at 10 uM after 48 hrs by coulter counter analysis; format: functional; settings: K562, 48 h, read-out: GI; how it was run: as §1

| Structure (SMILES) | inhibition of growth at 10 µM [%] |
| --- | --- |
| CC(C(=O)Nc1nccs1)N1CCN(c2ccccc2)CC1 (stereo not drawn) | < 10 |
| Cc1csc(NC(=O)C(C)N2CCN(c3ccccc3)CC2)n1 (stereo not drawn) | < 10 |

tested on: TK-10; assay: Growth inhibition of human TK10 cells at 10 uM after 48 hrs by coulter counter analysis; format: functional; settings: TK-10, 48 h, read-out: GI; how it was run: as §2

| Structure (SMILES) | inhibition of growth at 10 µM [%] |
| --- | --- |
| CC(C(=O)Nc1nccs1)N1CCN(c2ccccc2)CC1 (stereo not drawn) | < 10 |
| Cc1csc(NC(=O)C(C)N2CCN(c3ccccc3)CC2)n1 (stereo not drawn) | < 10 |

tested on: RXF 393; assay: Growth inhibition of human RXF393 cells at 10 uM after 48 hrs by coulter counter analysis; format: functional; settings: RXF 393, 48 h, read-out: GI; how it was run: as §1

| Structure (SMILES) | inhibition of growth at 10 µM [%] |
| --- | --- |
| CC(C(=O)Nc1nccs1)N1CCN(c2ccccc2)CC1 (stereo not drawn) | < 10 |
| Cc1csc(NC(=O)C(C)N2CCN(c3ccccc3)CC2)n1 (stereo not drawn) | < 10 |

tested on: A498; assay: Growth inhibition of human A498 cells at 10 uM after 48 hrs by coulter counter analysis; format: functional; settings: A498, 48 h, read-out: GI; how it was run: as §1

| Structure (SMILES) | inhibition of growth at 10 µM [%] |
| --- | --- |
| CC(C(=O)Nc1nccs1)N1CCN(c2ccccc2)CC1 (stereo not drawn) | < 10 |
| Cc1csc(NC(=O)C(C)N2CCN(c3ccccc3)CC2)n1 (stereo not drawn) | < 10 |

tested on: CAKI-1; assay: Growth inhibition of human Caki1 cells at 10 uM after 48 hrs by coulter counter analysis; format: functional; settings: CAKI-1, 48 h, read-out: GI; how it was run: as §1

| Structure (SMILES) | inhibition of growth at 10 µM [%] |
| --- | --- |
| CC(C(=O)Nc1nccs1)N1CCN(c2ccccc2)CC1 (stereo not drawn) | < 10 |
| Cc1csc(NC(=O)C(C)N2CCN(c3ccccc3)CC2)n1 (stereo not drawn) | < 10 |
